{"source": "ChEMBL document CHEMBL4330127", "about": "“Discovery of Novel Pyruvate Dehydrogenase Kinase 4 Inhibitors for Potential Oral Treatment of Metabolic Diseases” (J Med Chem, 2019)", "key": {"[1]": {"system": "HCT-116", "test": "Induction of apoptosis in human HCT116 cells assessed as live cells at 50 uM after 24 hrs by Annexin V/propidium iodide staining based flow cytometry (reference value: 84.4%)", "format": "functional"}, "[2]": {"system": "RKO", "test": "Induction of apoptosis in human RKO cells assessed as decrease in Bcl-XL expression at 10 to 50 uM after 24 hrs by Western blot analysis", "format": "functional, cell-based", "how_it_was_run": "(§1)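 HCT116 and RKO cells given a range of compound doses for 24 h; lysates probed by Western blot for apoptosis-related proteins (p53, BAX, BCLxL).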"}, "[3]": {"system": "Mast cell", "test": "Inhibition of degranulation in IgE-labeled bone marrow-derived mast cells (unknown origin) assessed as reduction in beta-hexosaminidase release by measuring absorbance at 10 uM preincubated for 1 hr followed by HSA stimulation and measured after 15 mins (reference value: 0.26 +/- 0.025)", "format": "functional"}, "[4]": {"system": "RKO", "test": "Induction of apoptosis in human RKO cells after 24 hrs by Annexin V/propidium iodide staining based flow cytometry", "format": "functional, cell-based"}, "[5]": {"system": "RKO", "test": "Cell cycle arrest in human RKO cells assessed as accumulation at sub-G1 phase at 50 uM after 24 hrs propidium iodide staining based flow cytometry (reference value: 17.6%)", "format": "functional"}, "[6]": {"test": "AUCt in rat at 5 mg/kg, iv", "format": "ADME, organism-based", "details": "in vivo", "how_it_was_run": "(§2)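 Male rats given a single dose, 5 mg/kg intravenously or 10 mg/kg orally. Plasma PK parameters were reported as mean ± SD: AUCt, AUC∞, Cmax, Tmax, T1/2, CL, Vss and oral bioavailability F.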"}, "[7]": {"test": "AUC (0 to infinity) in rat at 5 mg/kg, iv", "format": "ADME, organism-based", "set-up": "dose 5 mg/kg, route intravenous, time infinity", "details": "in vivo", "how_it_was_run": "as §2"}, "[8]": {"system": "Mast cell", "test": "Inhibition of degranulation in IgE-labeled bone marrow-derived mast cells (unknown origin) assessed as reduction in beta-hexosaminidase release by measuring absorbance at 20 uM preincubated for 1 hr followed by HSA stimulation and measured after 15 mins (reference value: 0.26 +/- 0.025)", "format": "functional"}, "[9]": {"system": "RKO", "test": "Induction of apoptosis in human RKO cells assessed as necrotic cells at 25 uM after 24 hrs in presence of oxaliplatin by Annexin V/propidium iodide staining based flow cytometry (reference value: 0.22%)", "format": "functional"}, "[10]": {"molecular_target": "Cytochrome P450 2C9 (Homo sapiens, UniProt P11712)", "sequence (P11712 whole entry)": "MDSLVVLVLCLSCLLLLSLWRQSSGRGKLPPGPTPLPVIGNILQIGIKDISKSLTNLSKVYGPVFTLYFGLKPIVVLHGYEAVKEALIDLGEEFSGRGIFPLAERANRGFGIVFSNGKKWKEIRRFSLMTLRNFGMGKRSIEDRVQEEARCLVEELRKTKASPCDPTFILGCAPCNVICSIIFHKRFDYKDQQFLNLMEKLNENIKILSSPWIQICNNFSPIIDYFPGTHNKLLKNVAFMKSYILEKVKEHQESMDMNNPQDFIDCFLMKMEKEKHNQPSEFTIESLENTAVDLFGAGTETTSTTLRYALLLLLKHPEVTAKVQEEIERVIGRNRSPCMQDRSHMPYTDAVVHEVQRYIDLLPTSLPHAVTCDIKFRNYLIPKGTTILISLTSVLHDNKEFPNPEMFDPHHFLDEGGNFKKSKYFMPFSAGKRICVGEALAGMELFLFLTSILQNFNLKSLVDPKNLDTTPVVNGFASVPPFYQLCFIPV", "test": "Inhibition of CYP2C9 in human liver microsomes assessed as reduction in tolbutamide 4-hydroxylation by tandem mass spectrometry analysis", "format": "ADME", "how_it_was_run": "(§3)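 Pooled human liver microsomes incubated with compound at 0–50 μM final; CYP probe activities (phenacetin O-deethylation for 1A2, tolbutamide 4-hydroxylation for 2C9, omeprazole hydroxylation for 2C19, dextromethorphan O-demethylation for 2D6) run as a cocktail incubation and quantified by tandem MS; duplicates; IC50 derived.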"}, "[11]": {"system": "RKO", "test": "Induction of apoptosis in human RKO cells assessed as necrotic cells at 25 uM after 24 hrs by Annexin V/propidium iodide staining based flow cytometry (reference value: 0.56%)", "format": "functional"}, "[12]": {"system": "RKO", "test": "Cell cycle arrest in human RKO cells assessed as accumulation at G2/M phase at 10 uM after 24 hrs propidium iodide staining based flow cytometry (reference value: 23.3%)", "format": "functional", "how_it_was_run": "(§4)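 HCT116 and RKO cells were treated with compound alone or with oxaliplatin for 24 h before harvest. Cells were stained with propidium iodide, and DNA content was analysed by flow cytometry. Cell-cycle phase populations, including sub-G1, are given as percentages.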"}, "[13]": {"system": "HCT-116", "test": "Induction of apoptosis in human HCT116 cells assessed as increase in cleaved caspase-3 expression at 10 to 50 uM after 24 hrs by Western blot analysis", "format": "functional, cell-based", "how_it_was_run": "as §1"}, "[14]": {"system": "HCT-116", "test": "Cell cycle arrest in human HCT116 cells assessed as accumulation at sub-G1 phase at 25 uM after 24 hrs in presence of oxaliplatin propidium iodide staining based flow cytometry (reference value: 25.1%)", "format": "functional", "how_it_was_run": "as §4"}, "[15]": {"molecular_target": "Cytochrome P450 1A2 (Homo sapiens, UniProt P05177)", "sequence (P05177 whole entry)": "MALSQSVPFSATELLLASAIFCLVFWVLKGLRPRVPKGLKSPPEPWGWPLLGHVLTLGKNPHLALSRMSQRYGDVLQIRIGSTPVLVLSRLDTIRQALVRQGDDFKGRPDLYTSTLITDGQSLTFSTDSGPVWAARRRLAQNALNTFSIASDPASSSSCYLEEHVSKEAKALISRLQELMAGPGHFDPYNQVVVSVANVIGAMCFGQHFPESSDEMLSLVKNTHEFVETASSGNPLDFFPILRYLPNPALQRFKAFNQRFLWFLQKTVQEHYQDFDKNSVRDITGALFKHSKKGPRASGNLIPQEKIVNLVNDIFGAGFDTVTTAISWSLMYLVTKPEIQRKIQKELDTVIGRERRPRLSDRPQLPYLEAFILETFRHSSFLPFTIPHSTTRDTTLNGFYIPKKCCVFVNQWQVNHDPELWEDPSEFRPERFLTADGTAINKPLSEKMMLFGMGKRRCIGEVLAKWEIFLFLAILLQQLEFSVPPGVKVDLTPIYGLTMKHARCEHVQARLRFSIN", "test": "Inhibition of CYP1A2 in human liver microsomes assessed as reduction in phenacetin-O-deethylation by tandem mass spectrometry analysis", "format": "ADME", "how_it_was_run": "as §3"}, "[16]": {"system": "RKO", "test": "Induction of apoptosis in human RKO cells assessed as live cells at 50 uM after 24 hrs by Annexin V/propidium iodide staining based flow cytometry (reference value: 82.4%)", "format": "functional"}, "[17]": {"test": "Volume of distribution at steady state in rat at 5 mg/kg, iv", "format": "ADME, organism-based", "details": "in vivo, read-out: Vdss"}, "[18]": {"system": "RKO", "test": "Induction of apoptosis in human RKO cells assessed as increase in cleaved-PARP expression at 10 to 50 uM after 24 hrs by Western blot analysis", "format": "functional, cell-based", "how_it_was_run": "as §1"}, "[19]": {"system": "RKO", "test": "Induction of apoptosis in human RKO cells assessed as increase in cleaved caspase-3 expression at 10 to 50 uM after 24 hrs by Western blot analysis", "format": "functional, cell-based", "how_it_was_run": "as §1"}, "[20]": {"system": "HCT-116", "test": "Induction of apoptosis in human HCT116 cells assessed as live cells at 25 uM after 24 hrs in presence of oxaliplatin by Annexin V/propidium iodide staining based flow cytometry (reference value: 57.3%)", "format": "functional"}, "[21]": {"system": "HCT-116", "test": "Induction of apoptosis in human HCT116 cells assessed as necrotic cells at 25 uM after 24 hrs by Annexin V/propidium iodide staining based flow cytometry (reference value: 2.92%)", "format": "functional"}, "[22]": {"system": "RKO", "test": "Cell cycle arrest in human RKO cells assessed as accumulation at S phase at 10 uM after 24 hrs propidium iodide staining based flow cytometry (reference value: 19.2%)", "format": "functional"}, "[23]": {"system": "RKO", "test": "Cell cycle arrest in human RKO cells assessed as accumulation at G1/G0 phase at 25 uM after 24 hrs propidium iodide staining based flow cytometry (reference value: 39.9%)", "format": "functional", "how_it_was_run": "as §4"}, "[24]": {"system": "HCT-116", "test": "Induction of apoptosis in human HCT116 cells assessed as necrotic cells at 10 uM after 24 hrs by Annexin V/propidium iodide staining based flow cytometry (reference value: 2.92%)", "format": "functional"}, "[25]": {"system": "RKO", "test": "Cell cycle arrest in human RKO cells assessed as accumulation at G1/G0 phase at 10 uM after 24 hrs propidium iodide staining based flow cytometry (reference value: 39.9%)", "format": "functional", "how_it_was_run": "as §4"}, "[26]": {"system": "RKO", "test": "Induction of apoptosis in human RKO cells assessed as live cells at 25 uM after 24 hrs by Annexin V/propidium iodide staining based flow cytometry (reference value: 82.4%)", "format": "functional"}, "[27]": {"system": "RKO", "test": "Cell cycle arrest in human RKO cells assessed as accumulation at G2/M phase at 25 uM after 24 hrs propidium iodide staining based flow cytometry (reference value: 23.3%)", "format": "functional", "how_it_was_run": "as §4"}, "[28]": {"system": "HCT-116", "test": "Antiproliferative activity against human HCT116 cells up to 50 uM up to 72 hrs by CCK8 assay", "format": "functional, cell-based", "how_it_was_run": "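HCT116 and RKO cells were treated with compound alone or with oxaliplatin and grown for 0–72 h. Viability was read by CCK-8 colorimetry at 450 nm.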"}, "[29]": {"system": "HCT-116", "test": "Induction of apoptosis in human HCT116 cells assessed as late apoptotic cells at 25 uM after 24 hrs by Annexin V/propidium iodide staining based flow cytometry (reference value: 8.36%)", "format": "functional"}, "[30]": {"system": "RKO", "test": "Induction of apoptosis in human RKO cells assessed as early apoptotic cells at 25 uM after 24 hrs in presence of oxaliplatin by Annexin V/propidium iodide staining based flow cytometry (reference value: 6.33%)", "format": "functional"}, "[31]": {"system": "RKO", "test": "Cell cycle arrest in human RKO cells assessed as accumulation at G2/M phase at 50 uM after 24 hrs propidium iodide staining based flow cytometry (reference value: 23.3%)", "format": "functional", "how_it_was_run": "as §4"}, "[32]": {"system": "Vero", "test": "Cytotoxicity against African green monkey Vero cells", "format": "cell-based", "details": "Chlorocebus sabaeus"}, "[33]": {"system": "RKO", "test": "Cell cycle arrest in human RKO cells assessed as accumulation at G1/G0 phase at 50 uM after 24 hrs propidium iodide staining based flow cytometry (reference value: 39.9%)", "format": "functional", "how_it_was_run": "as §4"}}, "note": "pIC50: −log10 of the molar value. The source made the active and inactive calls. The rule behind the calls is not given here."}
{"smiles": "Cl.O=C1c2ccccc2C(=O)c2c1cccc2-c1cnn(C2CCNCC2)c1", "values": [{"measurement": "Activity", "setting": "[1]", "result": 21.2, "unit": "%"}, {"measurement": "Activity", "setting": "[2]", "result": "Active"}, {"measurement": "OD", "setting": "[3]", "result": 0.2}, {"measurement": "Activity", "setting": "[4]", "result": "Dose-dependent effect"}, {"measurement": "Activity", "setting": "[5]", "result": 91.1, "unit": "%"}, {"measurement": "AUC(0-t)", "setting": "[6]", "result": 7020, "unit": "ng·h/mL"}, {"measurement": "AUC(0-inf)", "setting": "[7]", "result": 7610, "unit": "ng·h/mL"}, {"measurement": "OD", "setting": "[8]", "result": 0.126}, {"measurement": "Activity", "setting": "[9]", "result": 5.07, "unit": "%"}, {"measurement": "pIC50", "setting": "[10]", "result": "< 4.30"}, {"measurement": "Activity", "setting": "[11]", "result": 4.61, "unit": "%"}, {"measurement": "Activity", "setting": "[12]", "result": 18.1, "unit": "%"}, {"measurement": "Activity", "setting": "[13]", "result": "Active"}, {"measurement": "Activity", "setting": "[14]", "result": 36, "unit": "%"}, {"measurement": "pIC50", "setting": "[15]", "result": 4.79}, {"measurement": "Activity", "setting": "[16]", "result": 9.59, "unit": "%"}, {"measurement": "Vd", "setting": "[17]", "result": 5.52, "unit": "L/kg"}, {"measurement": "Activity", "setting": "[18]", "result": "Active"}, {"measurement": "Activity", "setting": "[19]", "result": "Active"}, {"measurement": "Activity", "setting": "[20]", "result": 44.6, "unit": "%"}, {"measurement": "Activity", "setting": "[21]", "result": 19.6, "unit": "%"}, {"measurement": "Activity", "setting": "[22]", "result": 13.8, "unit": "%"}, {"measurement": "Activity", "setting": "[23]", "result": 13.7, "unit": "%"}, {"measurement": "Activity", "setting": "[24]", "result": 12.1, "unit": "%"}, {"measurement": "Activity", "setting": "[25]", "result": 46.7, "unit": "%"}, {"measurement": "Activity", "setting": "[26]", "result": 36.7, "unit": "%"}, {"measurement": "Activity", "setting": "[27]", "result": 21.6, "unit": "%"}, {"measurement": "Activity", "setting": "[28]", "result": "Active"}, {"measurement": "Activity", "setting": "[29]", "result": 23.9, "unit": "%"}, {"measurement": "Activity", "setting": "[30]", "result": 24.4, "unit": "%"}, {"measurement": "Activity", "setting": "[31]", "result": 2.8, "unit": "%"}, {"measurement": "pIC50", "setting": "[32]", "result": 4.44}, {"measurement": "Activity", "setting": "[33]", "result": 3.4, "unit": "%"}]}
